Most compounds without a hit are left out; they make up all but 2.1% or so of the library.
SUMO1-SIM PPI: alters human SUMO1 binding to SIM partners. P63165. SUMO1 binding to a labelled peptide, TR-FRET, 1 h. inhibition, % at 20 µM. hit rate 0.33% among 360,000. AID 602429; in the data active = inhibition above about 37%
STEP inh: STEP (human) phosphatase inhibition. recombinant STEP, OMFP fluorogenic substrate, fluorescence. inhibition, % at 20 µM. hit rate 0.25% among 360,000. AID 588621;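 active = inhibition at 20 µM, scaled per plate between control wells, above about 37%, limit read from the data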
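Assay system: isolated STEP enzyme. Buffer or medium: pH 6.0 Bis-Tris with DTT and Tween 20. Also added: fluorogenic phosphatase substrate OMFP at 25 µM final. Dosing: 20 µM, 1% DMSO. Timing: 20 min reaction, room temperature, in the dark. Measured by: fluorescence intensity, excitation 480 nm, emission 540 nm. Evaluation: normalized % inhibition.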
GRK2 aptamer HTS: human GRK2 inhibition via aptamer displacement; AID 488847; P25098; hit rate 0.59% among 330,000; inhibition of aptamer binding, % at 10 µM; bead flow cytometry, FAM-aptamer displacement from GRK2;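 active = inhibition of aptamer binding above 40%, roughly 3 SD of noise, on plates passing a quality check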;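 note: median bead fluorescence of bound FAM aptamer so fluorescent compounds give negative values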
LMPTP block: LMPTP (human) inhibition. recombinant LMPTP-A, OMFP fluorogenic substrate, fluorescence intensity. inhibition, % at 20 µM. P24666. AID 651560. hit rate 0.22% among 360,000;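 active = compounds that cut the enzyme signal by at least half of the control window in the single-dose screen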
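Assay system: LMPTP-A enzyme. Input: 0.625 nM LMPTP-A final. Probe or stimulus: 400 µM OMFP. Compound dosing: single 20 µM dose. Schedule: 50 min dark incubation at room temperature. Detection: fluorescence intensity of OMFP turnover product. Read-out: percent inhibition versus substrate-only and uninhibited controls. Benchmarks: no-enzyme low control, uninhibited high control.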
DNMT1 inh: inhibitors of human DNMT1. P26358. DNMT1 molecular beacon, Hinp1I cleavage, fluorescence. inhibition (reported as % activation of signal), % at 10 µM. hit rate 0.83% among 360,000. AID 588458; in the data active = inhibition above about 50%
Target sequence (P26358 504-1616 limits assumed): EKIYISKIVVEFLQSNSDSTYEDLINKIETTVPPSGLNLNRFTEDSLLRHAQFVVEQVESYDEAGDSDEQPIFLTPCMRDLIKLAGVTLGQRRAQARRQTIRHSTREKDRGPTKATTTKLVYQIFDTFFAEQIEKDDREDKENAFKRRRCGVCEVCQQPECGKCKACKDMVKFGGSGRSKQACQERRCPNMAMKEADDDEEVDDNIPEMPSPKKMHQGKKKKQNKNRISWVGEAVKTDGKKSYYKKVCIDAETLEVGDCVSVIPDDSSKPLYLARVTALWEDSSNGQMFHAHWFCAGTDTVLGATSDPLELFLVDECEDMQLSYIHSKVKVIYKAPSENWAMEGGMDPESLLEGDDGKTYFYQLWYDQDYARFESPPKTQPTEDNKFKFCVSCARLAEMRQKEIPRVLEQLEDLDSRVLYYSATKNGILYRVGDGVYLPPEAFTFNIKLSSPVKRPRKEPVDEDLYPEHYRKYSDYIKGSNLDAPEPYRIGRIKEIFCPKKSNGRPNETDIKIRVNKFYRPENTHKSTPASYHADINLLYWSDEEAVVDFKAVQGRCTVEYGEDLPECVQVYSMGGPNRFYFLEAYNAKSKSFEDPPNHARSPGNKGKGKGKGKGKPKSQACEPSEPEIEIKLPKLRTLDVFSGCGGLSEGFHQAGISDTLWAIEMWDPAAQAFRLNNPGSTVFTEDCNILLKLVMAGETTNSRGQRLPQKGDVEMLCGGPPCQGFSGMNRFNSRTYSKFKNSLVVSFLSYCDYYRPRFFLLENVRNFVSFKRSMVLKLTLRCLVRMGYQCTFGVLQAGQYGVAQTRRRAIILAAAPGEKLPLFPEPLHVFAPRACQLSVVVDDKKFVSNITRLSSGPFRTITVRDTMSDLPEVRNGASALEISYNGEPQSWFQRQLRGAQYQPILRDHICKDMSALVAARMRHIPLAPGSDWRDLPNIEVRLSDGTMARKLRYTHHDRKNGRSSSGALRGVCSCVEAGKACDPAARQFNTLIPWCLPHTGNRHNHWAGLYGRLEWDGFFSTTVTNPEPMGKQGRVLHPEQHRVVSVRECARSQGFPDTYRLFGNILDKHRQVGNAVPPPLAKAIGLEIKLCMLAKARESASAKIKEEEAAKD
Scp-1 inhibitor: Scp-1 (human) phosphatase inhibition. inhibition, % at 20 µM. Recombinant Scp1, phosphopeptide, malachite green phosphate absorbance. hit rate 0.88% among 340,000. AID 493091;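 active = inhibition above about 50% at 20 µM, limit read from the data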
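System: SCP-1 catalytic domain; Reagent: Phospho 17-mer peptide substrate; Doses: one concentration, 20 µM, with 1.0% DMSO; Incubation: 45 min room-temperature reaction, 5 min colour, 30 min stabiliser; Signal: Phosphate-binding colour reagent, absorbance read at 630 nm.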
GRK2 inh confirm: human GRK2 inhibition confirmation, cherry pick 1; bead-bound GRK2, FAM-aptamer displacement, flow cytometry; aptamer displacement, % at 10 µM; shares compounds with GRK2 aptamer HTS; hit rate 4% among 2,000;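 active = aptamer displacement above 40%, near three times the noise of non-fluorescent compounds, on plates passing quality checks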;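 note: negative values mostly reflect intrinsic compound fluorescence rather than true enhancement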
FAM quench CP1: quenches fluorescent RNA aptamer, GRK2 hit artifact; fluorescence response (% of DMSO), % at 10 µM; 2,000 tested, under 10 active; shares compounds with GRK2 aptamer HTS; Carboxyfluorescein RNA aptamer on beads, flow cytometry quenching; active compounds read low;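 active = compounds that quench the bead-bound fluorescent RNA probe, cutting fluorescence to under half of the solvent control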;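 note: counterscreen run without GRK2 so only probe quenching by compound is measured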
GRK2 CP2: human GRK2 inhibition confirmation, cherry pick 2; shares compounds with GRK2 aptamer HTS; bead-bound GRK2, FAM-aptamer displacement, flow cytometry; inhibition of aptamer binding, % at 10 µM; 360 tested, under 10 active;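 active = inhibition of aptamer binding above 40%, about triple the noise seen with nonglowing compounds, on plates passing quality control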;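 note: negative values mostly come from compounds that fluoresce themselves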
FAM quench SP: quenches fluorescent RNA aptamer, GRK2 hit artifact | 360 tested, under 10 active | fluorescence response vs DMSO, % at 10 µM | carboxyfluorescein RNA aptamer beads, flow cytometry quenching; active compounds read low | AID 588494 | shares compounds with GRK2 aptamer HTS;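 active = response vs DMSO under 50%, meaning signal dropped by over half, treated as fluorescence quencher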;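 note: labelled aptamer on streptavidin beads without GRK2 as a quench counter-screen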
Each line names hits and unclear results; the compound was inactive in the other large screens (follow-up assays come after a bar, where shown).

O=C1C2C(c3cccc(/C=C/c4ccccc4)c3)CC=CC2C(c2ccc3ccccc3c2)N1Cc1ccccc1 (centres undefined)	none | GRK2 inh confirm inactive | FAM quench CP1 inactive
CCCC1Nc2ccc(C(=O)O)cc2C2C=CCC12 (centres undefined)	none
O=C(c1ccc2nc(-c3ccco3)c(-c3ccco3)nc2c1)N1CCN(c2ncccn2)CC1	GRK2 aptamer HTS 45.0, Scp-1 inhibitor 94.6 | GRK2 inh confirm inactive | FAM quench CP1 inactive
CCOC(=O)c1c(NC(=O)CSc2nc3ccccc3o2)sc(C(C)=O)c1C	GRK2 aptamer HTS 51 | GRK2 inh confirm inactive | FAM quench CP1 inactive
CC(C)Oc1ccc(NC(N)=O)cc1	GRK2 aptamer HTS 89 | GRK2 inh confirm inactive | FAM quench CP1 inactive
C[C@H](CO)N1C[C@H](C)[C@@H](CN(C)C(=O)Nc2ccc(C(F)(F)F)cc2)Oc2c(NC(=O)CCC(F)(F)F)cccc2C1=O	none
Cc1ccc(F)cc1NC(=O)CSc1nnc(CNC(=O)c2ccco2)n1C	GRK2 aptamer HTS 70.0 | GRK2 inh confirm inactive | FAM quench CP1 inactive
COc1ccccc1NC(=O)Nc1ccnn1C1CCN(C(=O)C2CCOC2)CC1 (centres undefined)	none (no result: GRK2 aptamer HTS, Scp-1 inhibitor)
O=C(Nc1cccc2[nH]c([C@H]3C[C@H](O)[C@@H](CO)O3)nc12)NC(c1ccccc1)c1ccccc1	none (no result: GRK2 aptamer HTS, Scp-1 inhibitor)
Cc1ccnc(NC(=O)c2cccc(S(=O)(=O)N3CCN(c4ccccc4)CC3)c2)c1	none
O=C1NC(=O)/C(=C\c2ccc(O)cc2O)S1	GRK2 aptamer HTS 76.0, Scp-1 inhibitor 53.1 | GRK2 inh confirm inactive | FAM quench CP1 inactive
CC(C)NC(=O)C1(C)CCN1C(=O)c1ccccc1Oc1ccccc1 (centres undefined)	none (no result: GRK2 aptamer HTS, Scp-1 inhibitor)
O=C(CCN1C(=O)/C(=C/c2cccc(Br)c2)SC1=S)Nc1cccnc1	none
CN(C)c1ccc2nc3ccc(=[N+](C)C)cc-3sc2c1	GRK2 aptamer HTS 57.0 | GRK2 inh confirm inactive | FAM quench CP1 inactive
COC(=O)C[C@@H]1OC[C@H](Cc2ccccc2)N1S(=O)(=O)c1ccc(C)cc1	none (no result: STEP inh, GRK2 aptamer HTS, DNMT1 inh, Scp-1 inhibitor)
O=Cc1ccc(OCc2cn(CC(=O)c3ccc(O)cc3)nn2)cc1	none (no result: GRK2 aptamer HTS)
CCn1c(SC(C)C(=O)O)nc2sc3c(c2c1=O)CCC3 (centres undefined)	GRK2 aptamer HTS 68.0, DNMT1 inh 90.1, Scp-1 inhibitor 78.0 | GRK2 inh confirm inactive | FAM quench CP1 inactive | GRK2 CP2 inactive | FAM quench SP inactive
CC(=O)c1c(C)[nH]c(C(=O)CN2C(=O)NC(C)(c3ccc(C)cc3)C2=O)c1C (centres undefined)	GRK2 aptamer HTS 54 | GRK2 inh confirm inactive | FAM quench CP1 inactive
COc1ccc(CNC(=O)c2cccc(S(=O)(=O)N3CCN(c4ccc(F)cc4)CC3)c2)cc1	none (no result: GRK2 aptamer HTS)
Cc1ccc(S(=O)(=O)N2CCOCC2)cc1C(=O)Nc1ccncc1	none
Nc1nn(-c2ccccc2)c2ccc([N+](=O)[O-])cc12	GRK2 aptamer HTS 75.0 | GRK2 inh confirm inactive | FAM quench CP1 inactive
CCN(CC)C(=O)C1=C(C)N(Cc2ccc(C(C)(C)C)cc2)C(=O)C(CC(=O)NCC2CCCCC2)C1 (centres undefined)	none (no result: GRK2 aptamer HTS, Scp-1 inhibitor)
COc1cccc(NC(=O)C2(S(=O)(=O)c3ccc(Cl)cc3)CC2)c1	none | GRK2 CP2 inactive | FAM quench SP inactive
O=C(NC1CCCCC1)C1c2ccccc2OCC(=O)N1CCc1ccccc1 (centres undefined)	none (no result: STEP inh, GRK2 aptamer HTS, DNMT1 inh, Scp-1 inhibitor)
CN1C=CC(C(C(N)=O)c2ccccc2)c2ccccc21 (centres undefined)	none (no result: GRK2 aptamer HTS, Scp-1 inhibitor)
Cn1nc(C(F)(F)F)c(C(=O)Nc2ccc(F)cc2F)c1Cl	GRK2 aptamer HTS 47.0 | GRK2 inh confirm inactive | FAM quench CP1 inactive
CCCCNC(=O)C1(C)CCN1C(=O)c1ccc2sccc2c1 (centres undefined)	none (no result: GRK2 aptamer HTS, Scp-1 inhibitor)
COC(=O)C1=C(C)N=c2s/c(=C/c3cccs3)c(=O)n2C1c1cccs1 (centres undefined)	GRK2 aptamer HTS 56 | GRK2 inh confirm inactive | FAM quench CP1 inactive
CC(C)C[C@@H](CNCC(=O)[C@H](CC(C)C)NC(=O)c1[nH]cnc1C(=O)N[C@@H](C)CN)NC(=O)c1nc[nH]c1C(=O)N[C@@H](Cc1ccccc1)C(=O)O	none (no result: GRK2 aptamer HTS)
Cc1ccc(N=Cc2cc(Cc3ccccc3Cl)cc([N+](=O)[O-])c2O)c(O)c1	none
O=C(Nc1ccc(S(=O)(=O)Nc2nccs2)cc1)c1cccc(N2C(=O)c3ccccc3C2=O)c1	none
Cc1cc(N)nc(SCC(=O)N2C(C)CCCC2C)n1 (centres undefined)	GRK2 aptamer HTS 50.0 | GRK2 inh confirm inactive | FAM quench CP1 inactive
CCOC(=O)C(C)On1c(-c2ccccc2)nc2ccc([N+](=O)[O-])cc21 (centres undefined)	none
CCOc1ccc(-c2ccc(C3=CC(=O)C[C@H](c4ccc(F)cc4)C3)cc2)cc1	none (no result: GRK2 aptamer HTS, Scp-1 inhibitor)
CCc1nc2ccc(C(=O)NCc3ccc(OC)cc3)cn2c1N(C)CCC(C)C	none (no result: GRK2 aptamer HTS, Scp-1 inhibitor)
O=C(O)[C@H](Cc1ccccc1)NC(=O)N1CCCCCC1	GRK2 aptamer HTS 100.0 | GRK2 inh confirm inactive | FAM quench CP1 inactive
NC(=S)Nc1cccc2cccnc12	none
O=C(COC(=O)Cc1ccc(F)cc1)NCc1ccco1	GRK2 aptamer HTS 52 | GRK2 inh confirm inactive | FAM quench CP1 inactive
COc1ccc(CNC(=O)C2CCCN(S(=O)(=O)c3c(C)noc3/C=C/N(C)C)C2)cc1 (centres undefined)	none | GRK2 inh confirm inactive | FAM quench CP1 inactive
COC(=O)C1=CN(c2ccc(N3CCOCC3)cc2)C(N)=C(C#N)C1c1ccc(-c2ccccc2)cc1 (centres undefined)	none (no result: STEP inh, GRK2 aptamer HTS, DNMT1 inh, Scp-1 inhibitor)
O=C(NCCc1c[nH]c2ccccc12)c1ccc([N+](=O)[O-])cc1	GRK2 aptamer HTS 41.0 | GRK2 CP2 inactive | FAM quench SP inactive
COc1ccc(-c2c(C#CC(C)(C)O)c3ccccc3n2C)cc1	GRK2 aptamer HTS 94 | GRK2 CP2 inactive | FAM quench SP inactive
COCCNc1nc(Nc2ccc(C#N)cc2)c2sccc2n1	none (no result: GRK2 aptamer HTS, Scp-1 inhibitor)
O=C(c1cccc(S(=O)(=O)N2CCc3ccccc3C2)c1)N1CCN(c2ccccc2)CC1	none
CCOC(=O)c1cc(-c2ccc(N3CCOCC3)cc2)nn1-c1ccccc1	none

Source: PubChem (several laboratories)
